Results published in ChEMBL document CHEMBL1140876, “Synthesis and antibacterial property of quinolines with potent DNA gyrase activity” (2009).
In brackets after ≈: the same amount, converted by molar mass. Activity calls are given as the source filed them. No cut-off for these calls is given here.

What was measured:
Pseudomonas aeruginosa [1] = test: Antimicrobial activity against Pseudomonas aeruginosa at 15 ug after 24 hrs by disk diffusion method; type: functional; conditions: read-out: IZ
Method in brief: (§1)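 Inoculum made in 0.85% saline against McFarland standard, swabbed evenly onto nutrient agar; sterile filter-paper discs set equidistant and loaded with equal volumes of drug at varying amounts; zone of inhibition measured after 24 h at 37 °C; ciprofloxacin reference.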

Bacillus subtilis [2] = test: Antimicrobial activity against Bacillus subtilis at 25 ug after 24 hrs by disk diffusion method; type: functional; conditions: read-out: IZ; method in brief: as §1
Klebsiella pneumoniae [3] = test: Antimicrobial activity against Klebsiella pneumoniae at 10 ug after 24 hrs by disk diffusion method; type: functional; conditions: read-out: IZ; method in brief: as §1
Salmonella typhimurium [4] = test: Antimicrobial activity against Salmonella Typhimurium at 20 ug after 24 hrs by disk diffusion method; type: functional, Salmonella enterica subsp. enterica serovar Typhimurium; conditions: Salmonella enterica, read-out: IZ; method in brief: as §1
Klebsiella pneumoniae [5] = test: Antimicrobial activity against Klebsiella pneumoniae by broth microdilution assay; type: functional
Method in brief: (§2)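 Broth microdilution per NCCLS 1997 in 96-well plate; final inoculum 10^5 cfu/mL; incubated 35.7 °C in air 18–20 h; MIC read as lowest concentration with no visible growth.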

Pseudomonas aeruginosa [6] = test: Antimicrobial activity against Pseudomonas aeruginosa at 10 ug after 24 hrs by disk diffusion method; type: functional; conditions: read-out: IZ; method in brief: as §1
Salmonella typhimurium [7] = test: Antimicrobial activity against Salmonella Typhimurium at 25 ug after 24 hrs by disk diffusion method; type: functional, Salmonella enterica subsp. enterica serovar Typhimurium; conditions: Salmonella enterica, read-out: IZ; method in brief: as §1
Staphylococcus aureus [8] = test: Antimicrobial activity against Staphylococcus aureus at 25 ug after 24 hrs by disk diffusion method; type: functional; conditions: read-out: IZ; method in brief: as §1
Staphylococcus aureus [9] = test: Antimicrobial activity against Staphylococcus aureus at 20 ug after 24 hrs by disk diffusion method; type: functional; conditions: read-out: IZ; method in brief: as §1
Klebsiella pneumoniae [10] = test: Antimicrobial activity against Klebsiella pneumoniae at 20 ug after 24 hrs by disk diffusion method; type: functional; conditions: read-out: IZ; method in brief: as §1
Escherichia coli [11] = test: Antimicrobial activity against Escherichia coli by broth microdilution assay; type: functional; method in brief: as §2
Salmonella typhi = test: Antimicrobial activity against Salmonella typhi by broth microdilution assay; type: functional, Salmonella enterica subsp. enterica serovar Typhi; conditions: Salmonella enterica
Method in brief: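 Broth microdilution in 96-well plates following the NCCLS 1997 protocol. Final inoculum was 10^5 cfu/mL, with a control organism run alongside. Plates were incubated at 35.7 °C in air for 18–20 h. MIC is the lowest concentration with no visible growth.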

Salmonella typhimurium [12] = test: Antimicrobial activity against Salmonella Typhimurium at 15 ug after 24 hrs by disk diffusion method; type: functional, Salmonella enterica subsp. enterica serovar Typhimurium; conditions: Salmonella enterica, read-out: IZ; method in brief: as §1
Escherichia coli [13] = test: Antimicrobial activity against Escherichia coli at 15 ug after 24 hrs by disk diffusion method; type: functional; conditions: read-out: IZ; method in brief: as §1
Staphylococcus aureus [14] = test: Antimicrobial activity against Staphylococcus aureus at 10 ug after 24 hrs by disk diffusion method; type: functional; conditions: read-out: IZ; method in brief: as §1
Pseudomonas aeruginosa [15] = test: Antimicrobial activity against Pseudomonas aeruginosa by broth microdilution assay; type: functional; method in brief: as §2
Escherichia coli [16] = test: Antimicrobial activity against Escherichia coli at 25 ug after 24 hrs by disk diffusion method; type: functional; conditions: read-out: IZ; method in brief: as §1
Klebsiella pneumoniae [17] = test: Antimicrobial activity against Klebsiella pneumoniae at 25 ug after 24 hrs by disk diffusion method; type: functional; conditions: read-out: IZ; method in brief: as §1
Staphylococcus aureus [18] = test: Antimicrobial activity against Staphylococcus aureus at 15 ug after 24 hrs by disk diffusion method; type: functional; conditions: read-out: IZ; method in brief: as §1
Bacillus subtilis [19] = test: Antimicrobial activity against Bacillus subtilis at 15 ug after 24 hrs by disk diffusion method; type: functional; conditions: read-out: IZ; method in brief: as §1
Staphylococcus aureus [20] = test: Antimicrobial activity against Staphylococcus aureus by broth microdilution assay; type: functional; method in brief: as §2
[21] = Inhibition of DNA gyrase assessed as conversion of relaxed pBR322 to supercoiled form
Method in brief: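 Supercoiling in 15 µL reactions: gyrase assay buffer, 150 ng relaxed pBR322, 2–3 µL purified DNA gyrase, 3 h at 37 °C (E. coli); stopped with 50% glycerol/0.25% bromophenol blue; 1% agarose in 1× TBE pH 8.3, 90 V 3 h; ethidium bromide stain; supercoiled band brightness by densitometry. Ciprofloxacin comparator.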

Escherichia coli [22] = test: Antimicrobial activity against Escherichia coli at 5 ug after 24 hrs by disk diffusion method; type: functional; conditions: read-out: IZ; method in brief: as §1
Staphylococcus aureus [23] = test: Antimicrobial activity against Staphylococcus aureus at 5 ug after 24 hrs by disk diffusion method; type: functional; conditions: read-out: IZ; method in brief: as §1
[24] = Inhibition of DNA gyrase assessed as pBR322 DNA relaxation at 1 uM
Method in brief: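 Relaxation without ATP: gyrase (60 nM) with supercoiled pBR322 DNA (6 nM) and drug at […] for 1 h at 37 °C; relaxation judged by gel. Ciprofloxacin, novobiocin and nalidixic acid comparators.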

Pseudomonas aeruginosa [25] = test: Antimicrobial activity against Pseudomonas aeruginosa at 5 ug after 24 hrs by disk diffusion method; type: functional; conditions: read-out: IZ; method in brief: as §1
Salmonella typhimurium [26] = test: Antimicrobial activity against Salmonella Typhimurium at 5 ug after 24 hrs by disk diffusion method; type: functional, Salmonella enterica subsp. enterica serovar Typhimurium; conditions: Salmonella enterica, read-out: IZ; method in brief: as §1
Pseudomonas aeruginosa [27] = test: Antimicrobial activity against Pseudomonas aeruginosa at 25 ug after 24 hrs by disk diffusion method; type: functional; conditions: read-out: IZ; method in brief: as §1
Escherichia coli [28] = test: Inhibition of DNA gyrase gene expression in Escherichia coli assessed as decrease in band intensity by RT-PCR amplification
Method in brief: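 E. coli treated with drug; total RNA from cells sampled up to 24 h; 2 µg RNA to cDNA with MMLV reverse transcriptase; gyrase gene PCR (94 °C 4 min initial denaturation, 72 °C 7 min final extension); products on agarose gel, band intensity normalized to GAPDH; untreated cells as negative control.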

Escherichia coli [29] = test: Antimicrobial activity against Escherichia coli at 20 ug after 24 hrs by disk diffusion method; type: functional; conditions: read-out: IZ; method in brief: as §1
Bacillus subtilis [30] = test: Antimicrobial activity against Bacillus subtilis at 20 ug after 24 hrs by disk diffusion method; type: functional; conditions: read-out: IZ; method in brief: as §1
Bacillus subtilis [31] = test: Antimicrobial activity against Bacillus subtilis by broth microdilution assay; type: functional; method in brief: as §2
Escherichia coli [32] = test: Antimicrobial activity against Escherichia coli at 10 ug after 24 hrs by disk diffusion method; type: functional; conditions: read-out: IZ; method in brief: as §1
Klebsiella pneumoniae [33] = test: Antimicrobial activity against Klebsiella pneumoniae at 15 ug after 24 hrs by disk diffusion method; type: functional; conditions: read-out: IZ; method in brief: as §1
Klebsiella pneumoniae [34] = test: Antimicrobial activity against Klebsiella pneumoniae at 5 ug after 24 hrs by disk diffusion method; type: functional; conditions: read-out: IZ; method in brief: as §1
Salmonella typhimurium [35] = test: Antimicrobial activity against Salmonella Typhimurium at 10 ug after 24 hrs by disk diffusion method; type: functional, Salmonella enterica subsp. enterica serovar Typhimurium; conditions: Salmonella enterica, read-out: IZ; method in brief: as §1
Pseudomonas aeruginosa [36] = test: Antimicrobial activity against Pseudomonas aeruginosa at 20 ug after 24 hrs by disk diffusion method; type: functional; conditions: read-out: IZ; method in brief: as §1

Cn1c(=O)c2cc3n(c2n(C)c1=O)CC1C3Nc2ccc(Cl)cc2C1(C)C (configuration not stated)
zone of inhibition at 15 µg/disc (Pseudomonas aeruginosa [1]): 16 mm
zone of inhibition at 25 µg/disc (Bacillus subtilis [2]): 9 mm
zone of inhibition at 10 µg/disc (Klebsiella pneumoniae [3]): 26 mm
zone of inhibition at 20 µg/disc (Salmonella typhimurium [4]): 22 mm
MIC50 (Klebsiella pneumoniae [5]): 0.125 µg/mL (≈ 0.325 µM)
MIC90 (Klebsiella pneumoniae [5]): 2 µg/mL (≈ 5.2 µM)
zone of inhibition at 10 µg/disc (Pseudomonas aeruginosa [6]): 14 mm
zone of inhibition at 25 µg/disc (Salmonella typhimurium [7]): 24 mm
zone of inhibition at 25 µg/disc (Staphylococcus aureus [8]): 36 mm
zone of inhibition at 20 µg/disc (Staphylococcus aureus [9]): 30 mm
zone of inhibition at 20 µg/disc (Klebsiella pneumoniae [10]): 34 mm
MIC50 (Escherichia coli [11]): 0.06 µg/mL (≈ 0.156 µM)
MIC90 (Escherichia coli [11]): 0.25 µg/mL (≈ 0.65 µM)
MIC50 (Salmonella typhi): 0.09 µg/mL (≈ 0.234 µM)
MIC90 (Salmonella typhi): 0.15 µg/mL (≈ 0.39 µM)
zone of inhibition at 15 µg/disc (Salmonella typhimurium [12]): 18 mm
zone of inhibition at 15 µg/disc (Escherichia coli [13]): 18 mm
zone of inhibition at 10 µg/disc (Staphylococcus aureus [14]): 24 mm
MIC50 (Pseudomonas aeruginosa [15]): 0.125 µg/mL (≈ 0.325 µM)
MIC90 (Pseudomonas aeruginosa [15]): 1 µg/mL (≈ 2.6 µM)
zone of inhibition at 25 µg/disc (Escherichia coli [16]): 23 mm
zone of inhibition at 25 µg/disc (Klebsiella pneumoniae [17]): 36 mm
zone of inhibition at 15 µg/disc (Staphylococcus aureus [18]): 26 mm
zone of inhibition at 15 µg/disc (Bacillus subtilis [19]): 6 mm
MIC50 (Staphylococcus aureus [20]): 0.25 µg/mL (≈ 0.65 µM)
Activity [21]: Active
zone of inhibition at 5 µg/disc (Escherichia coli [22]): 10 mm
zone of inhibition at 5 µg/disc (Staphylococcus aureus [23]): 20 mm
Activity [24]: Active
zone of inhibition at 5 µg/disc (Pseudomonas aeruginosa [25]): 10 mm
zone of inhibition at 5 µg/disc (Salmonella typhimurium [26]): 10 mm
zone of inhibition at 25 µg/disc (Pseudomonas aeruginosa [27]): 23 mm
Activity (Escherichia coli [28]): Active
zone of inhibition at 20 µg/disc (Escherichia coli [29]): 20 mm
zone of inhibition at 20 µg/disc (Bacillus subtilis [30]): 7 mm
MIC50 (Bacillus subtilis [31]): 0.25 µg/mL (≈ 0.65 µM)
MIC90 (Bacillus subtilis [31]): 1.2 µg/mL (≈ 3.12 µM)
zone of inhibition at 10 µg/disc (Escherichia coli [32]): 16 mm
zone of inhibition at 15 µg/disc (Klebsiella pneumoniae [33]): 30 mm
zone of inhibition at 5 µg/disc (Klebsiella pneumoniae [34]): 20 mm
zone of inhibition at 10 µg/disc (Salmonella typhimurium [35]): 16 mm
zone of inhibition at 20 µg/disc (Pseudomonas aeruginosa [36]): 20 mm
